DDE Tn7 FP inh: disrupts Tn7 cyclic peptide binding to fibrin D-Dimer-E complex. P02675. AID 720508. hit rate 0.13% among 370,000. inhibition, % at 8.3 µM. FP displacement of FITC-Tn7 peptide from fibrin DD(E); 0% = median of compound wells per plate;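 active means inhibition above the mean of compounds falling within the control limits plus 3 SD of them, cut at about 14% in these data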;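 further: 0% = plate median of compound wells and 100% = 10 µM Aha-Tn7 peptide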
Target sequence (P02675 whole entry, looked up): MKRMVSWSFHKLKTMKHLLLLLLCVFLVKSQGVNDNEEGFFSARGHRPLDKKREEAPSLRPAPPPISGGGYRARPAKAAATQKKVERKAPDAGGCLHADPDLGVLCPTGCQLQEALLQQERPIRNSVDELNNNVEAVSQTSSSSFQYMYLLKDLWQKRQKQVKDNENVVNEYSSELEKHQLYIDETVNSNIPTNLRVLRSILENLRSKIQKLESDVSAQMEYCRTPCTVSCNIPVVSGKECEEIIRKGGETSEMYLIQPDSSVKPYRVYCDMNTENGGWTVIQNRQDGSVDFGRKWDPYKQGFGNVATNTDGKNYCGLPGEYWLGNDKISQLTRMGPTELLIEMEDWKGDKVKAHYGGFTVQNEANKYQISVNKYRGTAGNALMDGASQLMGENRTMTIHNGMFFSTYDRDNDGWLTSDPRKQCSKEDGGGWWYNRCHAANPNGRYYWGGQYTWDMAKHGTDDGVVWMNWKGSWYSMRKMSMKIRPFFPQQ
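Measure: % inhibition scaled between sample-field median and high-control FP; Test system: human fibrin DD(E); Quantity: 2 µM final DD(E) protein; Doses: one dose, 8.3 µM nominal; Schedule: compound with protein 10 min, then 3 h after probe, room temperature; Detection: fluorescence polarization; Medium: Tris buffer with calcium and detergent, pH 7.8.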
DDE Tn6 FP inh: disrupts Tn6 cyclic peptide binding to fibrin D-Dimer-E complex; AID 720509; Fibrin DD(E) TRITC-Tn6 fluorescence polarization displacement; hit rate 0.21% among 370,000; P02675; inhibition, % at 8.3 µM;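 active means inhibition above a per-campaign cutoff: mean of compounds within control limits plus 3 SD, cut at about 15% in these data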;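 further: 0% = median of all compound wells on the plate and 100% = blocking peptide control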
Rtt109 HAT inh: inhibitors of Candida albicans Rtt109/Vps75 histone acetyltransferase | purified Rtt109/Vps75, ThioGlo CoA-SH fluorescence, 4 h | inhibition, % at 34.9 µM | hit rate 0.16% among 330,000;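 active means inhibition of at least 50% in every replicate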
LANA DNA inh: KSHV C-LANA DNA binding inhibition; AID 504423; hit rate 0.078% among 340,000; MBP-C-LANA/FAM-LBS DNA binding, fluorescence polarization; inhibition, % at 9 µM;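 active means highest replicate inhibition at or above 60% at 9 µM, even if other replicates fall short; inactive means all replicates below 60% inhibition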;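 further: 0% = neutral control wells and 100% = 4 µM acridine orange control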
Keap1 Nrf2 FP: inhibitors of human Keap1-Nrf2 protein-protein interaction; AID 504523; hit rate 0.15% among 340,000; Q14145; inhibition, % at 9.4 µM; Keap1 Kelch-Nrf2 peptide fluorescence polarization, 1536-well; in the data active means inhibition above about 12%;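 further: human Keap1 Kelch domain with fluorescein labeled Nrf2 9mer peptide probe; 0% = neutral control wells and 100% = peptide positive control; higher means more block of Keap1 binding to Nrf2 peptide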
DDE Tn6 FP ctr: counter-screen hit for Tn6 peptide-fibrin DD(E) binding disruption. shares compounds with DDE Tn6 FP inh. TRITC-Tn6 fluorescence polarization displacement; 0% = median of compound wells, not DMSO. inhibition, % at 8.3 µM. hit rate 2% among 680;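 active means inhibition above the mean of test compounds lying between the control limits plus 3 SD of those, cut at about 14% in these data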;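 further: 0% = median of compound wells and 100% = wells with Aha-Tn7 blocking peptide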
Tn6 DDE conf: DD(E)-Tn6 binding inhibition, FP confirmation. shares compounds with DDE Tn6 FP inh. hit rate 10% among 680. inhibition, % at 8.3 µM. FP displacement of TRITC-Tn6 peptide from DD(E); 0% = per-plate median of test wells;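 active means inhibition above the mean of compounds lying within the control limits plus 3 SD, cut at about 16% in these data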;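 further: 100% = high control wells holding a competing inhibitor peptide at 10 µM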
An asterisk follows results filed as active; x = not tested or not shown. An excerpt weighted towards active compounds, which were near 0.6% of everything screened.

SMILES	DDE Tn7 FP inh	DDE Tn6 FP inh	Rtt109 HAT inh	LANA DNA inh	Keap1 Nrf2 FP	DDE Tn6 FP ctr	Tn6 DDE conf
O=S(=O)(c1ccc(NC(=S)NCCC(c2ccccc2)c2ccccc2)cc1)N1CCOCC1	4	17*	21	1	6	1	-18
COC(=O)C12C=C3CC(c4ccc(C(F)(F)F)cc4)=C3C(=O)N1Cc1[nH]c3ccccc3c1C2 (stereo unspecified)	-5	4	x	x	x	x	x
Cc1ccc(NC(=O)Cn2nnc(-c3ccccc3F)n2)c(C)c1	-1	3	x	x	x	x	x
Cc1cc2cc(CNS(=O)(=O)c3ccc4ccccc4c3)ccc2n1C	-2	50*	1	2	1	6	20*
CN(C)CCCN(C(=O)CCc1ccccc1)c1nc2c(F)cccc2s1	0	-2	10	-3	-6	x	x
CCCCNC(=O)CCC(=O)Nc1ccc2nc(N3CCCCC3)cc(C)c2c1	5	16*	-8	-1	4	4	3
CNC(=O)c1cc(Oc2ccc(NC(=O)Nc3ccc(Cl)c(C(F)(F)F)c3)cc2)ccn1	-2	34*	2	1	3	-1	-2
Cc1ccc(-n2c(SCC(=O)Nc3ccccc3-c3ccccc3)nnc2-c2ccccn2)cc1	-2	2	x	x	x	x	x
c1ccc(Oc2ccccc2-c2cc(NCCc3cccnc3)n3nccc3n2)cc1	0	17*	x	x	x	1	0
CC(C)(C)OC(=O)/C=C/[C@@H](CCCCl)Sc1ccc(C(C)(C)C)cc1	4	3	x	x	x	x	x
CCCCC(CC)C(=O)N1CCN(C(=O)c2ccco2)CC1 (stereo unspecified)	5	17*	-6	-1	0	-9	-10
O=S(=O)(c1cccc2cccnc12)N1CCC(c2cn3ccccc3n2)CC1	-1	-6	x	x	x	x	x
Cc1cc2cc(CNC(=O)c3cccc([N+](=O)[O-])c3)ccc2n1C	6	53*	-4	0	-1	-3	-7
Cc1cc2cc(CNC(=O)c3ccc(S(=O)(=O)N4CCOCC4)cc3)ccc2n1C	3	53*	2	3	-3	5	19*
CC1(C)CCN2CCC(C)(C)c3c(O)ccc1c32	8	30*	0	28	-16	2	4
O=C(c1ccc(F)c(F)c1)N1CCC(Oc2cccnc2)CC1	-2	-4	x	x	x	x	x
COc1ccc(NC(=O)CSCC(=O)Nc2sccc2C#N)cc1	6	16*	0	0	-7	1	6
NS(=O)(=O)c1ccc(CNS(=O)(=O)c2ccc3ccccc3c2)cc1	5	-1	0	1	3	x	x
COc1cccc(CNC(=O)C2C3C=CC4(CN(Cc5ccccc5)C(=O)C24)O3)c1OC (stereo unspecified)	-7	-2	x	x	x	x	x
O=C(Nc1cccc(F)c1)c1ccc(-n2cncn2)c2ccoc12	2	16*	x	x	x	8	-6
COC(=O)COC(=O)c1ccc(Oc2nc(OC)nc(N(C)C)n2)cc1	-9	21*	9	0	-7	0	4
COc1ccc2cc(C(=O)Nc3ccc(S(N)(=O)=O)cc3)sc(=O)c2c1OC	2	18*	3	1	2	3	3
Cc1cc(N2C(=O)C(=O)/C(=C(/O)c3ccccc3)C2c2cccs2)no1 (stereo unspecified)	7	21*	3	0	-3	5	-1
CC(C)c1ccc(N2C(=O)C(Cl)=C(N3CCOCC3)C2=O)cc1	-2	-6	12	1	-1	x	x
O=C1c2ccccc2CCC12N=NCC2c1ccc(Br)cc1 (stereo unspecified)	-2	1	2	2	9	x	x
COCCCN1C(=O)[C@H](CC(=O)NCCC(C)C)[C@]2(C(=O)OC)CCCCC=C12	1	-1	x	x	x	x	x
CCn1c(=S)[nH]c2ccccc21	-1	16*	1	-1	2	-5	-15
